Data as given in ChEMBL document CHEMBL2086294, “Kinetics and docking studies of two potential new inhibitors of the nucleoside hydrolase from Leishmania donovani” (Eur J Med Chem, 2012).
Activity calls are given as the source filed them. No cut-off for these calls is given here.

Legend:
Leishmania donovani [1] = experiment: Activity of Leishmania donovani recombinant nucleoside hydrolase expressed in Escherichia coli DH5alpha coexpressing MBP
Method in brief: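 LdNH fused to MBP, expressed from pMAL-c2-NH36 in E. coli DH5α (IPTG 0.3 mM, 2 h) and amylose-purified. Inosine hydrolysis coupled to excess xanthine oxidase (60 milliunits/mL) converting hypoxanthine to uric acid, read at 293 nm. 13 nM enzyme, inosine 0.3–3.0 KM, 20 mM phosphate pH 8.0, room temperature, triplicate. KM and Vmax from nonlinear Michaelis–Menten fit of initial velocities.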

[2] = molecular target: Xanthine dehydrogenase/oxidase (Homo sapiens, UniProt P47989); experiment: Inhibition of xanthine oxidase using hypoxanthine as substrate by UV-Vis spectrophotometry
Chain of Xanthine dehydrogenase/oxidase (P47989 whole entry): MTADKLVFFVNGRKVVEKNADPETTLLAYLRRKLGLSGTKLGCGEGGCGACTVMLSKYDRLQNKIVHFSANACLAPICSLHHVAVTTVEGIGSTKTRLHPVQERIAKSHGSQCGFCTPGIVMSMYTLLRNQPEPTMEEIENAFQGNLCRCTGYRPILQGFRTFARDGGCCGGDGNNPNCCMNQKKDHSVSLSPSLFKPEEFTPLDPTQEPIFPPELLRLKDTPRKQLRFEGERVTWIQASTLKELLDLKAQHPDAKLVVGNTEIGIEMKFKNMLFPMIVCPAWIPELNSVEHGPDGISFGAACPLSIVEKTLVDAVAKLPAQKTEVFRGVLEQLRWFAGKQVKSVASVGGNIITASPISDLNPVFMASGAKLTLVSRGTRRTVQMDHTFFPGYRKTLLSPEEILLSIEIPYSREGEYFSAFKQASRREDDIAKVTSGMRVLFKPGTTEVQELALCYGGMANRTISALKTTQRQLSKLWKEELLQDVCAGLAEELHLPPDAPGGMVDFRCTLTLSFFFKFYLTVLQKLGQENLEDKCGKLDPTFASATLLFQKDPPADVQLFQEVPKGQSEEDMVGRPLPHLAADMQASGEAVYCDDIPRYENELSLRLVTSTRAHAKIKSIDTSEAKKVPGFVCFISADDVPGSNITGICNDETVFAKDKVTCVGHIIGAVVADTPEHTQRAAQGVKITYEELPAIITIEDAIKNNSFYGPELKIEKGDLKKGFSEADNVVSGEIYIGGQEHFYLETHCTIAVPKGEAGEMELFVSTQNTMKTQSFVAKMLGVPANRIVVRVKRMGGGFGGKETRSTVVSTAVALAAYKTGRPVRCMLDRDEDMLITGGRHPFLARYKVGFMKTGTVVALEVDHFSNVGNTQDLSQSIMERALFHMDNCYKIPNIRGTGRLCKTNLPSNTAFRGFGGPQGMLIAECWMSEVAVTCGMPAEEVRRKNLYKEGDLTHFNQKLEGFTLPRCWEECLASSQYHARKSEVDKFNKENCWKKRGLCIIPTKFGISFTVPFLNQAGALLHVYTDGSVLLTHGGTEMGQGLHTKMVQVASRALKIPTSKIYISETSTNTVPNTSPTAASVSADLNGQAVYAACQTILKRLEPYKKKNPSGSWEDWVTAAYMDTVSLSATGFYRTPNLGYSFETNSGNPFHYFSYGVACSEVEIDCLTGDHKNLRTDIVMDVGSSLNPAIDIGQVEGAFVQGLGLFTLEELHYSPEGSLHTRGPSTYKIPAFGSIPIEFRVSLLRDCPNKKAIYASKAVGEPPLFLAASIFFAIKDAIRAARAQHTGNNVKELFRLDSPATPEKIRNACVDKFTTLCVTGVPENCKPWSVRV
Method in brief: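 Control with xanthine oxidase and hypoxanthine: uric acid formation followed spectrophotometrically, with and without test compound.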

Leishmania donovani [3] = experiment: Ratio of inosine Km to compound Ki for Leishmania donovani recombinant nucleoside hydrolase
Leishmania donovani [4] = experiment: Competitive inhibition of Leishmania donovani recombinant nucleoside hydrolase expressed in Escherichia coli DH5alpha coexpressing MBP using inosine as substrate by Lineweaver-Burk plot analysis
[5] = Inhibition of Leishmania donovani recombinant nucleoside hydrolase expressed in Escherichia coli DH5alpha coexpressing MBP using inosine as substrate by xanthine oxidase-coupled assay
Method in brief: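 MBP-fused enzyme (13 nM) with 0.3 mM inosine and xanthine oxidase (60 milliunits/mL) in 20 mM phosphate pH 8.0. Uric acid formation read at 293 nm, with at least six inhibitor concentrations. IC50 from nonlinear dose-response fit of % inhibition. Ki from five or six inhibitor concentrations at a substrate level near KM, converted with the Cheng–Prusoff equation.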

Row | Km (Leishmania donovani [1]) [µM] | inhibition (INH) [2] | Ratio (Leishmania donovani [3]) | inhibition (Leishmania donovani [4]) | IC50 [5] [µM] | SMILES | Ki [5] [µM]
1 | 434 | – | – | – | – | O=c1[nH]cnc2c1ncn2[C@@H]1O[C@H](CO)[C@@H](O)[C@H]1O | –
2 | – | Not Active | 26 | Active | 28.9 | O=C(O)c1cn([C@@H]2O[C@H](CO)[C@@H](O)[C@H]2O)c2ccc(F)cc2c1=O | 17
3 | – | Not Active | 270 | Active | 2.66 | O=C(O)c1cn([C@@H]2O[C@H](CO)[C@@H](O)[C@H]2O)c2ccc(Cl)cc2c1=O | 1.6
